Source: ChEMBL document CHEMBL1138842, “Fluorinated phenylcyclopropylamines. 2. Effects of aromatic ring substitution and of absolute configuration on inhibition of microbial tyramine oxidase” (J Med Chem, 2004)
Structures can show the parent of a compound that is named as a salt.

Assays:
[1] = Inhibition concentration against tyramine oxidase of Arthrobacter spp.; Partially irreversible inhibition
[2] = Ionization constant was determined; assay type: physicochemical
Summary of the method: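 Determined by pH-metric titration in 0.1 M KNO₃ at 21 °C.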

[3] = biological target: T1, Amine oxidase [flavin-containing] A (Homo sapiens, UniProt P21397); experiment: Inhibitory concentration for human liver monoamine oxidase A
T1 sequence (P21397 whole entry): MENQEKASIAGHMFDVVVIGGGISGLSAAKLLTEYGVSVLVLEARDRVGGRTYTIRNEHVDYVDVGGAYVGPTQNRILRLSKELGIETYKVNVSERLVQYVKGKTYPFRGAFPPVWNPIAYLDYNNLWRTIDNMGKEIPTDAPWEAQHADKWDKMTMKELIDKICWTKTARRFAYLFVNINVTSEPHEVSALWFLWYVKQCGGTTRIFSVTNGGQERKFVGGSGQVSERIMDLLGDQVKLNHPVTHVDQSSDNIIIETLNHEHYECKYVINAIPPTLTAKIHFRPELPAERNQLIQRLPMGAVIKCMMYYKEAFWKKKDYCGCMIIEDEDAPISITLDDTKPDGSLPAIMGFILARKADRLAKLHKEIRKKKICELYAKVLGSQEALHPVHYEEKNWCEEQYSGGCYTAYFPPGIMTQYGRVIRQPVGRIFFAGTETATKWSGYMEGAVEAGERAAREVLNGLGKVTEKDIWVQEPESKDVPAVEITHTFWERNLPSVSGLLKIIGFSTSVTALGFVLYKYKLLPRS

[4] = biological target: T2, Amine oxidase [flavin-containing] B (Homo sapiens, UniProt P27338); experiment: Inhibitory concentration for human liver monoamine oxidase B
T2 sequence (P27338 whole entry): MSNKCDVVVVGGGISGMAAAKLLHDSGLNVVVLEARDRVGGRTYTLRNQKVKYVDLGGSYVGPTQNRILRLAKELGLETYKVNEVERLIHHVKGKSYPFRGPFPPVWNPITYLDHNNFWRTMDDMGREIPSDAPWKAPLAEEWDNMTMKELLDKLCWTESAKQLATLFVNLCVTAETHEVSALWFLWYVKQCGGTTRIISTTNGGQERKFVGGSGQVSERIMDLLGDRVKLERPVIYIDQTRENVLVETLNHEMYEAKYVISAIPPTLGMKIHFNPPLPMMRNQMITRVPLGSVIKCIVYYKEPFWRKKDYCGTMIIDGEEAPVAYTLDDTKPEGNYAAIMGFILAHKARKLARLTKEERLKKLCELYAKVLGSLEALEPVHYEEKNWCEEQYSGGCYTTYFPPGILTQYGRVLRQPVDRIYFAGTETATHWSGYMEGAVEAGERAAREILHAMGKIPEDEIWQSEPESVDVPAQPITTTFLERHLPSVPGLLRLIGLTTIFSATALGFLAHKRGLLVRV

[5] = Inhibitory concentration against tyramine oxidase of Arthrobacter spp.; Competitive inhibition
[6] = Inhibitory concentration against tyramine oxidase of Arthrobacter spp.; Not determined.
[7] = Inhibitory concentration against tyramine oxidase of Arthrobacter spp.; Irreversible inhibition

pKa ([2]; read-out: pKa) | IC50 [5] | Structure (SMILES) | further results
7.41 | 0.39 µM | Cc1ccc([C@@]2(F)C[C@H]2N)cc1 (relative stereo) | IC50 [3]: 6.7 µM; IC50 [4]: 6.7 µM
7.31 | 8.1 µM | N[C@@H]1C[C@]1(F)c1ccc(F)cc1 (relative stereo) | 
7.19 | 3.7 µM | NC1CC1(F)c1ccc(Cl)cc1 (trans isomer) | 
7.35 | 3.6 µM | N[C@H]1C[C@]1(F)c1ccccc1 (relative stereo) | 

The next lines start with the compound.

Structure (SMILES) | pKa ([2]; read-out: pKa) | IC50 [5] | further results
N[C@H]1C[C@]1(F)c1ccc(F)cc1 (relative stereo) | 6.88 |  | IC50 [1]: 75 µM
Cl.NC1CC1(F)c1ccc(Cl)cc1 (stereo in doubt) |  |  | IC50 [1]: 89 µM; pKa [2]: 6.81
N[C@@H]1C[C@H]1c1ccccc1 (relative stereo) [TRANYLCYPROMINE HYDROCHLORIDE] | 8.47 | 35 µM | 
NNC(N)=O [HYDRAZINECARBOXAMIDE] |  |  | IC50 [3]: 6.7 µM
Cc1ccc([C@@]2(F)C[C@@H]2N)cc1 | 7.04 |  | IC50 [6]: 51 µM
NC1CC1c1ccccc1 (stereo not drawn) | 8.5 |  | IC50 [7]: 33 µM
N[C@@H]1C[C@]1(F)c1ccccc1 (relative stereo) | 6.98 |  | IC50 [1]: 190 µM
